Active and inactive are the calls of the source. No cut-off for these calls is given here.
Assays:
[1] = species on record: Cavia porcellus; experiment: Inotropic activity at L type calcium channel in guinea pig left atrium assessed as decrease in tension at 1 uM relative to control; assay type: tissue-based; design: scale not given: the % may be the effect or the level left; details: Cardiac atrium
[2] = species on record: Cavia porcellus; experiment: Chronotropic activity at L type calcium channel in guinea pig right atrium assessed as decrease in spontaneous beating at 10 uM relative to control; assay type: tissue-based; design: scale not given: the % may be the effect or the level left; details: Cardiac atrium
[3] = Inotropic activity at L type calcium channel in guinea pig left atrium assessed as decrease in tension; assay type: tissue-based; details: Cavia porcellus, Cardiac atrium
How it was run: (§1)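 Guinea-pig atria: left atrium driven at 1 Hz for inotropy, spontaneously beating right atrium for chronotropy. Increasing cumulative doses, readout is percent decrease. EC50 (inotropic) and EC30 (chronotropic) by Litchfield–Wilcoxon probit analysis on log concentration–response curves, n = 6–7. Not calculated when the maximum effect was below 50%.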

[4] = species on record: Cavia porcellus; experiment: Activity at L type calcium channel in K+ depolarized guinea pig aortic strip assessed as inhibition of calcium induced contraction at 50 uM; assay type: tissue-based; design: scale not given: the % may be the effect or the level left; details: Aorta
How it was run: (§2)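 Guinea-pig aortic strips depolarized with 80 mM K+. Drugs added cumulatively. Readout is percent inhibition of calcium-induced contraction, n = 5–6. Control versus treated values tested at each concentration by Student's t-test, P < 0.05.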

[5] = Activity at L type calcium channel in K+ depolarized guinea pig longitudinal smooth muscle assessed as inhibition of calcium induced contraction; design: species or system Cavia porcellus
[6] = species on record: Cavia porcellus; experiment: Activity at L type calcium channel in K+ depolarized guinea pig aortic strip assessed as inhibition of calcium induced contraction at 100 uM; assay type: tissue-based; design: scale not given: the % may be the effect or the level left; details: Aorta; how it was run: as §2
[7] = species on record: Cavia porcellus; experiment: Activity at L type calcium channel in K+ depolarized guinea pig longitudinal smooth muscle assessed as inhibition of calcium induced contraction at 10 uM; design: scale not given: the % may be the effect or the level left
[8] = species on record: Cavia porcellus; experiment: Inotropic activity at L type calcium channel in guinea pig left atrium assessed as decrease in tension at 50 uM relative to control; assay type: tissue-based; design: scale not given: the % may be the effect or the level left; details: Cardiac atrium
[9] = species on record: Cavia porcellus; experiment: Chronotropic activity at L type calcium channel in guinea pig right atrium assessed as decrease in spontaneous beating; assay type: tissue-based; details: Cardiac atrium; how it was run: as §1
[10] = species on record: Cavia porcellus; experiment: Activity at L type calcium channel in K+ depolarized guinea pig longitudinal smooth muscle assessed as inhibition of calcium induced contraction at 100 uM; design: scale not given: the % may be the effect or the level left
[11] = species on record: Cavia porcellus; experiment: Chronotropic activity at L type calcium channel in guinea pig right atrium assessed as decrease in spontaneous beating at 5 uM relative to control; assay type: tissue-based; design: scale not given: the % may be the effect or the level left; details: Cardiac atrium
[12] = species on record: Cavia porcellus; experiment: Inotropic activity at L type calcium channel in guinea pig left atrium assessed as decrease in tension at 100 uM relative to control; assay type: tissue-based; design: scale not given: the % may be the effect or the level left; details: Cardiac atrium
[13] = species on record: Cavia porcellus; experiment: Inotropic activity at L type calcium channel in guinea pig left atrium assessed as decrease in tension at 10 uM relative to control; assay type: tissue-based; design: scale not given: the % may be the effect or the level left; details: Cardiac atrium
[14] = species on record: Cavia porcellus; experiment: Activity at L type calcium channel in K+ depolarized guinea pig aortic strip assessed as inhibition of calcium induced contraction at 10 uM; assay type: tissue-based; design: scale not given: the % may be the effect or the level left; details: Aorta; how it was run: as §2
[15] = species on record: Cavia porcellus; experiment: Chronotropic activity at L type calcium channel in guinea pig right atrium assessed as decrease in spontaneous beating at 50 uM relative to control; assay type: tissue-based; design: scale not given: the % may be the effect or the level left; details: Cardiac atrium
[16] = species on record: Cavia porcellus; experiment: Inotropic activity at L type calcium channel in guinea pig left atrium assessed as decrease in tension at 5 uM relative to control; assay type: tissue-based; design: scale not given: the % may be the effect or the level left; details: Cardiac atrium
[17] = species on record: Cavia porcellus; experiment: Chronotropic activity at L type calcium channel in guinea pig right atrium assessed as decrease in spontaneous beating at 100 uM relative to control; assay type: tissue-based; design: scale not given: the % may be the effect or the level left; details: Cardiac atrium
[18] = species on record: Cavia porcellus; experiment: Activity at L type calcium channel in K+ depolarized guinea pig longitudinal smooth muscle assessed as inhibition of calcium induced contraction at 1 uM; design: scale not given: the % may be the effect or the level left
[19] = test system: HEK293; experiment: Displacement of (+)-[5-methyl-3H][…] from L type calcium channel Cav1.2b in rabbit expressed in HEK293 cells; assay type: cell-based; details: Oryctolagus cuniculus
How it was run: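 Intact HEK-293 cells transfected with rabbit Cav1.2a (α1C-a) or Cav1.2b (α1C-b) plasmid, labelled with (+)-[5-methyl-3H]PN200-110. Nonspecific binding about 10–20% of total. IC50 is mean ± S.E.M. of three independent experiments.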

[20] = Displacement of (+)-[5-methyl-3H][…] from L type calcium channel in guinea pig heart ventricles; design: species or system Cavia porcellus
How it was run: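 Guinea-pig ventricular membranes incubated with 0.5 nM (+)-[5-methyl-3H]PN200-110 and test compounds at 0.1–50 µM in a competitive radioligand assay. Ki and IC50 reported as mean ± S.E.M. Student's t-test, significance P < 0.001.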

SMILES | Activity [2] [%] | EC50 [3] [nM] | Activity [4] [%] | Activity [6] [%] | Activity [8] [%] | EC30 [9] [nM] | further results
COC(=O)C1=C(C)NC(C)=C(C(=O)OC)C1c1c(Cl)nc2scc(C)n12 | 39 | 103 | 47 | – | – | – | Activity [1]: 79%
COC(=O)C1=C(C)NC(C)=C(C(=O)OC)C1c1c(-c2ccccc2C(F)(F)F)nc2sccn12 | 25 | 93 | – | 24 | – | – | Activity [1]: 56%; IC50 [5]: 1660 nM; Activity [7]: 92%
CCc1cn2c(C3C(C(=O)OC)=C(C)NC(C)=C3C(=O)OC)c(-c3cc(OC)ccc3OC)nc2s1 | 92 | 2240 | 29 | – | 72 | 730 | –
CCCc1cn2c(C3C(C(=O)OC)=C(C)NC(C)=C3C(=O)OC)c(-c3c(OC)ccc(OC)c3[N+](=O)[O-])nc2s1 | – | 39 | – | 5 | 55 | – | Activity [10]: 89%; IC50 [5]: 12800 nM; Activity [11]: 25%
COC(=O)C1=C(C)NC(C)=C(C(=O)OC)C1c1c(-c2ccccc2)nc2sc(Cl)cn12 | 87 | 1960 | 22 | – | – | 2140 | Activity [12]: 58%
COC(=O)C1=C(C)NC(C)=C(C(=O)OC)C1c1c(-c2ccccc2)nc2sc(C)c(C)n12 | – | 590 | – | 12 | – | 330 | Activity [12]: 76%; Activity [11]: 94%
COC(=O)C1=C(C)NC(C)=C(C(=O)OC)C1c1c(-c2cc(OC)c([N+](=O)[O-])cc2OC)nc2sc(Cl)cn12 | – | 360 | – | – | – | 310 | Activity [13]: 58%; Activity [11]: 90%; Activity [14]: 19%
COC(=O)C1=C(C)NC(C)=C(C(=O)OC)C1c1c(-c2cc(OC)ccc2OC)nc2sccn12 | 31 | 440 | – | 24 | 92 | – | IC50 [5]: 12400 nM; Activity [7]: 51%
COC(=O)C1=C(C)NC(C)=C(C(=O)OC)C1c1c(-c2cc(OC)c(OC)cc2[N+](=O)[O-])nc2sccn12 | – | 1340 | – | 35 | 91 | 6970 | Activity [15]: 90%
COC(=O)C1=C(C)NC(C)=C(C(=O)OC)C1c1c(-c2c(OC)ccc(OC)c2[N+](=O)[O-])nc2sc(C)cn12 | – | 93 | – | 27 | – | – | Activity [16]: 71%; Activity [17]: 47%
COC(=O)C1=C(C)NC(C)=C(C(=O)OC)C1c1c(-c2cc(OC)ccc2OC)nc2sc(C)cn12 | 58 | 1430 | – | 15 | 78 | 1360 | –
COC(=O)C1=C(C)NC(C)=C(C(=O)OC)C1c1c(Cl)nc2sc(Cl)cn12 | 37 | 180 | 34 | – | 77 | – | –
COC(=O)C1=C(C)NC(C)=C(C(=O)OC)C1c1c(-c2ccccc2)nc2scc(C)n12 | – | 830 | 30 | – | – | 640 | Activity [12]: 59%; Activity [11]: 88%
COC(=O)C1=C(C)NC(C)=C(C(=O)OC)C1c1c(-c2ccc(OC)cc2OC)nc2sccn12 | 55 | 1240 | – | 42 | 71 | 5880 | –
COC(=O)C1=C(C)NC(C)=C(C(=O)OC)C1c1c(-c2cc(OC)c(OC)c(OC)c2)nc2sccn12 | – | – | – | 44 | – | – | Activity [1]: 42%; Activity [18]: 64%; IC50 [5]: 550 nM; Activity [11]: 25%
COC(=O)C1=C(C)NC(C)=C(C(=O)OC)C1c1c(-c2cc(OC)c([N+](=O)[O-])cc2OC)nc2sc(C)cn12 | 87 | 26 | – | 32 | – | 2110 | Activity [16]: 75%; Activity [18]: 94%; IC50 [5]: 240 nM; Activity [19]: inactive; Log Ki [20]: < -5
COC(=O)C1=C(C)NC(C)=C(C(=O)OC)C1c1c(-c2c(OC)ccc(OC)c2[N+](=O)[O-])nc2sc(Cl)cn12 | – | – | – | 32 | – | 11200 | Activity [1]: 42%; Activity [17]: 64%
COC(=O)C1=C(C)NC(C)=C(C(=O)OC)C1c1c(-c2c(OC)ccc(OC)c2[N+](=O)[O-])nc2sccn12 | – | 360 | – | 17 | – | – | Activity [13]: 71%; Activity [10]: 86%; IC50 [5]: 11000 nM; Activity [17]: 12%
COC(=O)C1=C(C)NC(C)=C(C(=O)OC)C1c1c(-c2cccc(C(F)(F)F)c2)nc2sccn12 | 78 | 310 | 27 | – | 89 | 1900 | –
COC(=O)C1=C(C)NC(C)=C(C(=O)OC)C1c1c(C(F)(F)F)nc2sc(C)cn12 | 36 | – | 28 | – | – | – | Activity [1]: 46%
COC(=O)C1=C(C)NC(C)=C(C(=O)OC)C1c1c(-c2ccccc2OC)nc2sccn12 | – | 1970 | – | 28 | – | 1990 | Activity [12]: 54%; Activity [17]: 95%
COC(=O)C1=C(C)NC(C)=C(C(=O)OC)C1c1c(-c2cccc(OC(F)(F)F)c2)nc2sccn12 | – | 830 | – | 26 | 86 | 1180 | Activity [11]: 69%
COC(=O)C1=C(C)NC(C)=C(C(=O)OC)C1c1c(-c2cc(OC)c([N+](=O)[O-])cc2OC)nc2sccn12 | 67 | 54 | 35 | – | – | 3970 | Activity [16]: 54%; IC50 [5]: 2560 nM; Activity [7]: 97%
COC(=O)C1=C(C)NC(C)=C(C(=O)OC)C1c1c(-c2ccc(OC)c(OC)c2)nc2sccn12 | – | 2640 | 15 | – | – | 1440 | Activity [12]: 61%; Activity [15]: 80%
COC(=O)C1=C(C)NC(C)=C(C(=O)OC)C1c1c(C)nc2sc(Cl)cn12 | 30 | 130 | 24 | – | 63 | – | –
COC(=O)C1=C(C)NC(C)=C(C(=O)OC)C1c1c(Cl)nc2sc(C)c(C)n12 | – | 81 | – | – | – | – | Activity [16]: 73%; Activity [11]: 29%; Activity [14]: 29%
COC(=O)C1=C(C)NC(C)=C(C(=O)OC)C1c1c(-c2cc(OC)ccc2OC)nc2sc(Cl)cn12 | – | 900 | – | 11 | – | 360 | Activity [12]: 55%; Activity [17]: 84%
